Assay results from ChEMBL document CHEMBL4765368, “Structure guided design and synthesis of furyl thiazolidinedione derivatives as inhibitors of GLUT 1 and GLUT 4, and evaluation of their anti-leukemic potential” (Eur J Med Chem, 2020).
The source made the active and inactive calls. The calls are words filed in the database; no cut-off is given here.

Assays:
HS27 = test: Cytotoxicity against human HS27 cells assessed as cell death at 100 uM measured after 48 hrs by Hoechst 33342/propidium iodide staining based imaging analysis relative to control; details: hs27, 48 h
Summary of the method: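 HS-27 fibroblasts in DMEM with 10% FBS and penicillin/streptomycin at 37 °C, 5% CO2, seeded at 3,000 cells/well. Treated 48 h with DMSO-dissolved compound (0.5–100 µM range) in quadruplicate. Hoechst 33342 and PI were added 2 h before imaging, and Hoechst/PI-colocalised nuclei were scored as dead. Controls were DMSO vehicle, H2O2 and untreated cells.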

[1] = Toxicity in SCID mouse assessed as death at 500 mg/kg, ip administered as single dose; assay type: organism-based; details: in vivo
Summary of the method: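 SCID mice aged 8–10 weeks were kept in individually ventilated cages on a 12 h light/dark cycle with autoclaved pellets and water ad libitum.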

CCRF-CEM [2] = test: Antitumor activity against human CCRF-CEM cells xenografted in SCID mouse assessed as reduction in tumor growth at 50 mg/kg, ip administered daily for 5 days with 2 days interval for 18 days; assay type: functional, organism-based; details: time 18.0 day
Summary of the method: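 SCID mice aged 8-10 weeks, in individually ventilated cages on a 12 h light/dark cycle, autoclaved pellets and water ad libitum. 1×10^5 CEM cells were injected on the back to form palpable tumors, which were minced and regrafted. Compound given 50 mg/kg i.p. on days 1-5, 8-12 and 15-18. Saline vehicle group; doxorubicin 20 mg/kg i.p. reference group. n=6 per group. Tumor volume by caliper every two days as (width)² x length/2.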

[3] = Cytotoxicity against human WBC assessed as reduction in cell viability measured after 48 hrs by MTT assay; assay type: tissue-based
Summary of the method: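 WBCs were isolated from donor blood by HiSep density centrifugation, followed by RBC lysis and PBS washes, and held overnight at 37 °C with 5% CO2. Compound at 2.5–100 μM for 48 h. After two PBS washes, MTT was added for 4 h at 37 °C, formazan was dissolved in DMSO, and absorbance was read at 570 nm. IC50 taken from the dose-response curve.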

[4] = Toxicity in SCID mouse assessed as distress at 1000 mg/kg, ip administered as single dose measured within 6 hrs; assay type: organism-based; details: in vivo
CCRF-CEM [5] = test: Cell cycle arrest in human CCRF-CEM cells assessed as decrease in accumulation at G0/G1 phase measured after 72 hrs by NIM-DAPI staining based flow cytometry; assay type: functional
Summary of the method: (§1)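 An asynchronous CEM culture was seeded at 100,000 cells/well in 1 mL complete RPMI and exposed to 10, 25 or 50 μM for 72 h. Controls were untreated cells, DMSO and hydrogen peroxide. Cells were pelleted at 262 g, resuspended, and stained with NIM-DAPI, which permeabilizes and stains DNA in one step. About 100,000 events per sample were read by flow cytometry. Triplicates.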

[6] = molecular target: T1, Solute carrier family 2, facilitated glucose transporter member 1 (Homo sapiens) (UniProt P11166); test: Inhibition of GLUT1 in human CCRF-CEM cells assessed as upregulation of GRP78 expression at 10 uM measured after 6 hrs by Western blot analysis; assay type: cell-based
T1 sequence (whole entry): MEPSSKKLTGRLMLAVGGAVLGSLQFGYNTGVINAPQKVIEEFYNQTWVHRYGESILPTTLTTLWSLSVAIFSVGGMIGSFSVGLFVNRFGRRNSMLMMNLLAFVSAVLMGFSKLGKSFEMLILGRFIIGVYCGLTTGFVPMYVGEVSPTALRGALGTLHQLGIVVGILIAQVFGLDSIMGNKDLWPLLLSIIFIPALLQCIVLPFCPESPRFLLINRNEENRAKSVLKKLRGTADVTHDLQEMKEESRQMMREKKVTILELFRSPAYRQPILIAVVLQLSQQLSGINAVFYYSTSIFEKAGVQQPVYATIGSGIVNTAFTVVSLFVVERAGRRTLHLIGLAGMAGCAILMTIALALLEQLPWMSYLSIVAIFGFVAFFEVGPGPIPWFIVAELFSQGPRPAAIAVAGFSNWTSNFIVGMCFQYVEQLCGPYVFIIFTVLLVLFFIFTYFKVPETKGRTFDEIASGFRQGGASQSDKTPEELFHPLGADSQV
Summary of the method: (§2)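 CEM cells were treated with 10 µM for 6 h. Untreated cells were the negative control and staurosporine the positive control. Cells were washed with cold PBS, lysed in Laemmli buffer with protease inhibitors, sonicated and quantified. Blots were blocked 45 min in PBS-Tween-5% milk, with primary antibody 3 h and secondary 1 h at room temperature.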

CCRF-CEM [7] = test: Induction of apoptosis in human CCRF-CEM cells assessed as live cells at CC50 measured after 24 hrs by AnnexinV-FITC/propidium iodide staining based flow cytometry analysis (reference value: 92.15%); assay type: functional
Summary of the method: (§3)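 CCRF-CEM cells in RPMI with 10% FBS were seeded in 24-well plates, incubated overnight, given fresh medium, then treated for 24 h. Cells were PBS-washed, spun at 500 g for 5 min at 4 °C, and resuspended in ice-cold binding buffer. They were stained with annexin V-FITC and PI for 15 min on ice in the dark, then read by flow cytometry. Untreated cells were the negative control; triplicates.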

MDA-MB-231 = test: Cytotoxicity against human MDA-MB-231 cells assessed as reduction in cell viability measured after 48 hrs by Hoechst 33342/propidium iodide staining based imaging analysis; assay type: functional
Summary of the method: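 Cells were seeded at 10,000 per well (HS-27 at 3,000) in 10% FBS RPMI (leukemic lines) or DMEM (MDA-MB-231, HS-27). Compound in DMSO (1% v/v final) at 0.5–100 µM for 48 h. Hoechst 33342 and PI were added 2 h before automated imaging; dead cells were co-stained. Quadruplicates. CC50 was taken by linear interpolation between the two concentrations nearest 50% death.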

CCRF-CEM [8] = test: Cell cycle arrest in human CCRF-CEM cells assessed as increase in accumulation at sub-G0/G1 phase measured after 72 hrs by NIM-DAPI staining based flow cytometry; assay type: functional; summary of the method: as §1
CCRF-CEM [9] = test: Induction of apoptosis in human CCRF-CEM cells assessed as necrotic cells at CC50 measured after 24 hrs by AnnexinV-FITC/propidium iodide staining based flow cytometry analysis relative to control; assay type: functional; summary of the method: as §3
[10] = Selectivity index, ratio of IC50 for human WBC to CC50 for human CCRF-CEM cells
Summary of the method: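 Donor blood was layered on HiSep and centrifuged at 400×g for 30 min; mononuclear cells were washed and RBC-lysed to give WBCs. WBCs were seeded overnight at 37 °C, 5% CO2, then exposed to 2.5–100 µM for 48 h. MTT was added for 4 h at 37 °C, formazan was dissolved in DMSO and A570 read. The CEM CC50 came from a 48 h Hoechst/PI imaging assay.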

[11] = Toxicity in SCID mouse xenografted with human CCRF-CEM cells assessed as body weight loss at 50 mg/kg, ip administered daily for 5 days with 2 days interval for 18 days; assay type: organism-based; details: in vivo, 432 h, time 18 day
CCRF-CEM [12] = test: Induction of apoptosis in human CCRF-CEM cells assessed as activation of caspase 3 at 10 uM measured after 6 hrs by Western blot analysis; assay type: functional, cell-based; summary of the method: as §2
CCRF-CEM [13] = test: Cell cycle arrest in human CCRF-CEM cells assessed as decrease in accumulation at S phase measured after 72 hrs by NIM-DAPI staining based flow cytometry; assay type: functional; summary of the method: as §1

SMILES | Activity (HS27) [%] | Activity [1] | Activity (CCRF-CEM [2]) | IC50 [3] [µM] | Activity [4] | Activity (CCRF-CEM [5]) | inhibition [6] | Activity (CCRF-CEM [7]) [%] | CC50 (MDA-MB-231) [µM] | Activity (CCRF-CEM [8]) | Activity (CCRF-CEM [9]) [%] | Ratio IC50 [10] | Activity [11] | Activity (CCRF-CEM [12]) | Activity (CCRF-CEM [13])
O=C(CN1C(=O)S/C(=C/c2ccco2)C1=O)Nc1ccc(Cl)c(Cl)c1 | 27.32 |  |  |  |  |  |  |  |  |  |  |  |  |  | 
O=C(CN1C(=O)S/C(=C/c2ccco2)C1=O)Nc1nc2ccccc2s1 |  | Non-Toxic | Active | 187 | Non-Toxic | Dose-dependent effect | Active | 26.14 | 45.1 | Dose-dependent effect | 16.6 | 107 | Non-Toxic | Active | Dose-dependent effect
